Test results taken from ChEMBL document CHEMBL3120099, “Novel S1P(1) receptor agonists--part 2: from bicyclo[3.1.0]hexane-fused thiophenes to isobutyl substituted thiophenes” (J Med Chem, 2014).
Values belong to the molecule of their own block, whether it stands above or below them. Active and inactive are the calls of the source. The calls are words filed in the database; no cut-off is given here.

Experiments:
Rattus norvegicus [1] = test: Lymphopenic activity in Wistar rat assessed as reduction in blood lymphocyte count at 3 mg/kg, po after 24 hrs; format: functional; parameters: scale not given: the % may be the effect or the level left
How it was run: (§1)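 Normotensive male Wistar rats given 1–10 mg/kg by gavage in 5% DMSO/7.5% succinylated gelatin. Blood taken before and 3, 6 and 24 h after dosing, with later times for some compounds. Lymphocytes counted by hematology analyzer. % LC change calculated per animal relative to the predose value (=100%). Mean ± SEM.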

Rattus norvegicus [2] = test: Lymphopenic activity in Wistar rat assessed as reduction in blood lymphocyte count at 3 mg/kg, po after 3 hrs; format: functional; parameters: scale not given: the % may be the effect or the level left; how it was run: as §1
Rattus norvegicus [3] = test: Lymphopenic activity in Wistar rat assessed as reduction in blood lymphocyte count at 10 mg/kg, po after 3 hrs; format: functional; parameters: scale not given: the % may be the effect or the level left; how it was run: as §1
Rattus norvegicus [4] = test: Lymphopenic activity in Wistar rat assessed as reduction in blood lymphocyte count at 10 mg/kg, po after 6 hrs; format: functional; parameters: scale not given: the % may be the effect or the level left; how it was run: as §1
Rattus norvegicus [5] = test: Lymphopenic activity in Wistar rat assessed as reduction in blood lymphocyte count at 10 mg/kg, po after 24 hrs; format: functional; how it was run: as §1
Rattus norvegicus [6] = test: Lymphopenic activity in Wistar rat assessed as reduction in blood lymphocyte count at 3 mg/kg, po after 6 hrs; format: functional; parameters: scale not given: the % may be the effect or the level left; how it was run: as §1
[7] = target: Sphingosine 1-phosphate receptor 1 (Homo sapiens, UniProt P21453); test: Agonist activity at human recombinant S1P1 receptor expressed in CHO cells assessed as membrane-bound 35S-GTPgammaS incubated 30 mins prior to substrate addition measured after 1 hr by topcount scintillation counting analysis; format: functional, cell-based
[8] = target: Sphingosine 1-phosphate receptor 3 (Homo sapiens, UniProt Q99500); test: Agonist activity at human recombinant S1P3 receptor expressed in CHO cells assessed as membrane-bound 35S-GTPgammaS incubated 30 mins prior to substrate addition measured after 1 hr by topcount scintillation counting analysis; format: functional, cell-based
[9] = Half life in Wistar rat at 1 mg/kg, iv; format: ADME, organism-based; parameters: dose 1 mg/kg, route intravenous; conditions: in vivo
How it was run: (§2)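 Male Wistar rats (~250 g), jugular vein and carotid artery catheters implanted 2 days before dosing under isoflurane with buprenorphine analgesia. 1 mg/kg given as a 5 min jugular infusion in aqueous mixed micellar vehicle (phospholipids, bile acids). Serial EDTA blood sampling up to 24 h. Plasma analysed by LC-MS-MS after methanol precipitation. Noncompartmental analysis.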

[10] = Intrinsic clearance in Wistar rat hepatocytes assessed per 10^6 cells at 1 uM by LC-MS/MS analysis; format: ADME, cell-based, Hepatocyte; conditions: read-out: CLH
How it was run: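 Male rat hepatocytes from two-step collagenase perfusion (viability ≥85%), plated at 5.0 × 10^5 viable cells/mL on collagen and preincubated ~3 h at 37 °C, 5% CO2. Compound at 1 µM final. Duplicate wells sampled at 0–24 h with methanol/0.3% SDS. LC-MS-MS (MRM). CLint from initial first-order disappearance rates.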

[11] = Plasma concentration in Wistar rat at 10 mg/kg, po after 3 hrs; format: ADME, organism-based; parameters: dose 10 mg/kg, route oral
[12] = Cmax in Wistar rat at 10 mg/kg, po; format: ADME, organism-based; parameters: dose 10 mg/kg, route oral; conditions: in vivo
How it was run: (§3)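 Male Wistar rats (~250 g), 10 mg/kg by gavage as a DMSO solution added to 7.5% succinylated gelatin in water (5% DMSO final). Sublingual blood under light isoflurane predose and at 0.5, 1, 2, 3, 4, 6, 8, 24 h into EDTA. Plasma LC-MS-MS after methanol precipitation. Noncompartmental parameters. Bioavailability referenced to 1 mg/kg iv.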

Rattus norvegicus [13] = test: Clearance in Wistar rat at 1 mg/kg, iv; format: ADME, organism-based; parameters: dose 1 mg/kg, route intravenous; conditions: in vivo; how it was run: as §2
[14] = Oral bioavailability in Wistar rat at 10 mg/kg; format: ADME, organism-based; conditions: in vivo; how it was run: as §3
[15] = AUC (0 to 24 hrs) in Wistar rat at 10 mg/kg, po; format: ADME, organism-based; parameters: time < 24 hr, dose 10 mg/kg, route oral; conditions: plasma
[16] = Plasma concentration in Wistar rat at 10 mg/kg, po after 6 hrs; format: ADME, organism-based; parameters: dose 10 mg/kg, route oral
[17] = Tmax in Wistar rat at 10 mg/kg, po; format: ADME, organism-based; parameters: dose 10 mg/kg, route oral; conditions: in vivo; how it was run: as §3
[18] = Intrinsic clearance in Wistar rat liver microsomes at 1 uM by LC-MS/MS analysis; format: ADME; conditions: read-out: CLH
How it was run: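 Pooled male Wistar rat liver microsomes at 0.5 mg/mL protein. Compound at 1 µM, 37 °C, DMSO ≤0.1%. Started with NADPH-regenerating system (NADP, glucose 6-phosphate, MgCl2, G6PDH, pH 7.4 phosphate). Quenched with ice-cold methanol at times up to 15 min, then LC-MS-MS.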

[19] = Plasma concentration in Wistar rat at 10 mg/kg, po after 24 hrs; format: ADME, organism-based; parameters: dose 10 mg/kg, route oral
[20] = Volume of distribution at steady state in Wistar rat at 1 mg/kg, iv; format: ADME, organism-based; parameters: dose 1 mg/kg, route intravenous; conditions: in vivo, read-out: Vdss; how it was run: as §2
[21] = Cmax in Wistar rat plasma at 10 mg/kg, po; format: ADME, organism-based; parameters: dose 10 mg/kg, route oral
How it was run: (§4)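 Male Wistar rats given 10 mg/kg orally in 5% DMSO/succinylated gelatin. At selected times, anesthesia with thiobutobarbital 150 mg/kg ip, laparotomy and thoracic lymph duct catheter. Mesenteric lymph collected for at least 10 min, with a plasma sample at mid-collection. Methanol precipitation, then LC-MS-MS with internal standard.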

Plasma = test: AUC (0 to 6.4 hrs) in Wistar rat plasma at 10 mg/kg, po; format: ADME, organism-based; parameters: time < 6.4 hr, dose 10 mg/kg, route oral; conditions: in vivo
[22] = Tmax in Wistar rat mesenteric lymph at 10 mg/kg, po; format: ADME, organism-based, Mesenteric lymph node; parameters: dose 10 mg/kg, route oral; how it was run: as §4
[23] = Lipophilicity, log D of the compound at pH 7.4; format: physicochemical; conditions: buffer
[24] = Cmax in Wistar rat mesenteric lymph at 10 mg/kg, po; format: ADME, organism-based, Mesenteric lymph node; parameters: dose 10 mg/kg, route oral; how it was run: as §4
[25] = Tmax in Wistar rat plasma at 10 mg/kg, po; format: ADME, organism-based; parameters: dose 10 mg/kg, route oral; how it was run: as §4
[26] = AUC (0 to 6.4 hrs) in Wistar rat mesenteric lymph at 10 mg/kg, po; format: ADME, organism-based, Mesenteric lymph node; parameters: time < 6.4 hr, dose 10 mg/kg, route oral; conditions: in vivo

Chain of Sphingosine 1-phosphate receptor 1 (P21453 whole entry): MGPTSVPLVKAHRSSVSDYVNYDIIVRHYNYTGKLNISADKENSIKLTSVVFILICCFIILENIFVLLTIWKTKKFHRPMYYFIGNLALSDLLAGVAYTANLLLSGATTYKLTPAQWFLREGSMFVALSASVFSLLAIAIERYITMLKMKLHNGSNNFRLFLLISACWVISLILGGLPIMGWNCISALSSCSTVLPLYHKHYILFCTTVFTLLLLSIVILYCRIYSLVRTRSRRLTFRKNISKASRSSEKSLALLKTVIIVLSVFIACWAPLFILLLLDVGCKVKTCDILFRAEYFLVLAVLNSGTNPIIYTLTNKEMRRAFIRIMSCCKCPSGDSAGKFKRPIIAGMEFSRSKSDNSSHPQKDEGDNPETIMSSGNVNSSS
Chain of Sphingosine 1-phosphate receptor 3 (Q99500 whole entry): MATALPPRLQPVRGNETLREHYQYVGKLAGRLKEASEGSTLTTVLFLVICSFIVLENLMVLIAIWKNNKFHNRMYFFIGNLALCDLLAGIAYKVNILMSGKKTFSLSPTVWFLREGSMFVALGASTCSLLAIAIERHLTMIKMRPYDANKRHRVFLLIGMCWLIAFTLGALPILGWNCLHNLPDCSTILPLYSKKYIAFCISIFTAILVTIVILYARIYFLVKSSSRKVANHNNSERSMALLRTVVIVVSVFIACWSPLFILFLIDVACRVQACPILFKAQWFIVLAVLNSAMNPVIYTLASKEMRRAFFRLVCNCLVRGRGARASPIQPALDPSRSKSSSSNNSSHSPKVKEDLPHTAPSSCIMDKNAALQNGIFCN

EC50 [7]: 1.5 nM | EC50 [8]: 528 nM
SMILES: Cc1cc(-c2noc(-c3scc(CC(C)C)c3C)n2)cc(C)c1OCC(O)CNC(=O)CO (racemic)
Activity (Rattus norvegicus [1]): -27% | Activity (Rattus norvegicus [2]): -67% | Activity (Rattus norvegicus [3]): -72% | Activity (Rattus norvegicus [4]): -79% | % change in blood lymphocyte count from predose (Rattus norvegicus [5]): -80% | Activity (Rattus norvegicus [6]): -79%

half-life [9]: 1.7 h | hepatocyte CLint at 1 µM [10]: 107 µL/min/1e6 cells | concentration at 3 h [11]: 32 ng/mL | Cmax [12]: 141 ng/mL | clearance (Rattus norvegicus [13]): 46 mL/min/kg | bioavailability [14]: 8% | AUC(0-t) at 24 h [15]: 276 ng·h/mL | concentration at 6 h [16]: 10 ng/mL | Tmax [17]: 0.5 h | microsomal CLint at 1 µM [18]: > 1250 µL/min/mg | concentration at 24 h [19]: < 1.5 ng/mL | Vd [20]: 2.8 L/kg | EC50 [7]: 0.6 nM | EC50 [8]: 141 nM
SMILES: CCc1cc(CCC(=O)c2sc(CC)c3c2CCC(C)(C)C3)cc(C)c1OCC(O)CNC(=O)CO (racemic)
Activity (Rattus norvegicus [3]): Active | Activity (Rattus norvegicus [4]): Active

Cmax [21]: 376 ng/mL | AUC (Plasma): 1880 ng/mL/h | Tmax [22]: 1.4 h | logD [23]: 5.4 | Cmax [24]: 9050 ng/mL | Tmax [25]: 6.4 h | EC50 [7]: 2.4 nM | EC50 [8]: 15 nM | AUC [26]: 31300 ng/mL/h
SMILES: CCc1cc(-c2noc(-c3sc(CC)c4c3CCC(C)(C)C4)n2)cc(C)c1OC[C@@H](O)CO
